Laboratory results taken from paper PMC7490525 (Biochemistry and Biophysics Reports, 2020).
Where two headings read alike, the source gives them in different places. Marks after values point to notes of the source that are not given here.

How the values were obtained:
[1] = system: organic anion transporting polypeptides (OATPs); experiment: Effect of coincubated or pretreated compounds on BSP uptake by Caco-2 cells; format: cell-based, human; details: 37 °C, 5 min; for Decrease of BSP uptake on coincubation: 5 μM BSP with 100 μM compound, Caco-2 cells; for Ki: read-out: Inhibition constant (Ki) for BSP uptake, Dixon plot, competitive, 2, 5 or 10 μM BSP, PFCA 25, 50 or 100 μM, pH 6.0
Caco-2 cells [2] = details: cited from earlier work
Caco-2 cells [3] = format: in vitro ADME, human; details: 1 μM PFCA, pH 6.0, 37 °C, 5 min
[4] = system: organic anion transporting polypeptides (OATPs); details: Caco-2 cells; cited from earlier work
Caco-2 cells [5] = experiment: Uptake of BSP from the apical membrane of Caco-2 cells; format: in vitro ADME, human
Outline: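 Confluent Caco-2 cells (passage 54–70, 2 weeks on collagen) preincubated 20 min, then exposed to BSP in Hanks' buffer with glucose plus MES or HEPES. Conditions: 5 μM for 5 min at 37 °C pH 6.0 (control); pH 5.0/7.4/8.5; 4 °C; or Na+-free (KCl or choline chloride). Time course ran to 60 min; varied concentrations were fitted to carrier-mediated plus diffusion terms. Cell extracts normalised to protein; n=3–8.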

Caco-2 cells [6] = details: cited from earlier work; remark: listed apart in the source
[7] = coincubation of 5 μM BSP with 100 μM compound
[8] = 5 μM BSP, 37 °C, pH 6.0, up to 60 min
[9] = Caco-2 cells, 37 °C, pH 6.0, 5 min, BSP 0.5–100 μM

COc1ccc(Cl)cc1C(=O)NCCc1ccc(S(=O)(=O)NC(=O)NC2CCCCC2)cc1 [Glibenclamide, glibenclamide]
Decrease of BSP uptake on coincubation [1]: 48% | Relative uptake rate of BSP (% of control) [1, 7]: 52.2 ± 3.5 ^d % of control

O=C(O)C(F)(F)C(F)(F)C(F)(F)C(F)(F)C(F)(F)C(F)(F)C(F)(F)C(F)(F)C(F)(F)F [PFDA, perfluorodecanoic acid]
Decrease of BSP uptake on coincubation [1]: 27–55% | Ki [1]: 43.2 ± 0.3 µM

[N-]=[N+]=[N-].[Na+] [NaN3, sodium azide]
Relative uptake rate of BSP (% of control) ([1]; cells treated with 10 mM NaN3 for 20 min, then 5 μM BSP): 106.4 ± 6.8 % of control

O=C(O)C(F)(F)C(F)(F)C(F)(F)C(F)(F)C(F)(F)C(F)(F)C(F)(F)F [PFOA, Perfluorooctanoic acid]
Decrease of BSP uptake on coincubation [1]: 27–55% | Ki [1]: 62.2 ± 1.3 µM | Vmax of PFOA uptake (Caco-2 cells [2]; PFOA 1–500 μM): 457 pmol/mg protein/min | Km (Caco-2 cells [2]; read-out: Km of PFOA uptake, PFOA 1–500 μM): 8.3 µM | Uptake of PFCA by Caco-2 cells (rank among C6–C12) (Caco-2 cells [3]): third highest

O=[N+]([O-])c1ccc(O)c([N+](=O)[O-])c1 [DNP, 2,4-dinitrophenol]
Relative uptake rate of BSP (% of control) ([1]; cells treated with 1 mM DNP for 20 min, then 5 μM BSP): 105.9 ± 10.0 % of control

O=C(O)C(F)(F)C(F)(F)C(F)(F)C(F)(F)C(F)(F)C(F)(F)C(F)(F)C(F)(F)F [PFNA, perfluorononanoic acid]
Decrease of BSP uptake on coincubation [1]: 27–55% | Ki [1]: 35.3 ± 0.1 µM | Uptake of PFCA by Caco-2 cells (rank among C6–C12) (Caco-2 cells [3]): the highest

CO[C@H]1/C=C/O[C@@]2(C)Oc3c(C)c(O)c4c(O)c(cc(O)c4c3C2=O)NC(=O)/C(C)=C\C=C\[C@H](C)[C@H](O)[C@@H](C)[C@@H](O)[C@@H](C)[C@H](OC(C)=O)[C@@H]1C [rifamycin SV]
Decrease of BSP uptake on coincubation [4]: 40%

O=C(O)C(F)(F)C(F)(F)C(F)(F)C(F)(F)C(F)(F)C(F)(F)F [PFHpA, perfluoroheptanoic acid]
Decrease of BSP uptake on coincubation [1]: 27–55%

O=C(O)C(F)(F)C(F)(F)C(F)(F)C(F)(F)C(F)(F)F [PFHxA, Perfluorohexanoic acid]
Uptake of PFCA by Caco-2 cells (rank among C6–C12) (Caco-2 cells [3]): the lowest

O=C1OC(c2ccc(O)c(S(=O)(=O)O)c2)(c2ccc(O)c(S(=O)(=O)O)c2)c2c(Br)c(Br)c(Br)c(Br)c21 [BSP, sulfobromophthalein]
Relative uptake rate (% of control) (Caco-2 cells [5]; 5 μM BSP, 4 °C and pH 6.0, 5 min, control 37 °C and pH 6.0): 49.9 ± 3.1 ^d % of control | Relative uptake rate (% of control) (Caco-2 cells [5]; 5 μM BSP, 37 °C and pH 5.0, 5 min, control 37 °C and pH 6.0): 101.7 ± 5.1 % of control | Relative uptake rate (% of control) (Caco-2 cells [5]; 5 μM BSP, 37 °C and pH 7.4, 5 min, control 37 °C and pH 6.0): 105.2 ± 5.3 % of control | Relative uptake rate (% of control) (Caco-2 cells [5]; 5 μM BSP, 37 °C and pH 8.5, 5 min, control 37 °C and pH 6.0): 101.6 ± 1.3 % of control | Relative uptake rate (% of control) (Caco-2 cells [5]; 5 μM BSP, 37 °C, 5 min, Na+-free medium (NaCl replaced with KCl)): 95.0 ± 7.4 % of control | Relative uptake rate (% of control) (Caco-2 cells [5]; 5 μM BSP, 37 °C, 5 min, Na+-free medium (NaCl replaced with choline chloride)): 81.0 ± 4.0 % of control | Time at which BSP uptake plateaued (Caco-2 cells [5]; [8]): about 15 min | Time until which BSP uptake increased linearly (Caco-2 cells [5]; [8]): 10 min | Reduction of BSP uptake at low temperature (Caco-2 cells [5]; 4 °C, pH 6.0, versus 37 °C): 50% | Contribution of carrier-mediated uptake to BSP uptake (Caco-2 cells [5]; Caco-2 cells): approximately 70% | Contribution of uptake via simple diffusion to BSP uptake (Caco-2 cells [5]; Caco-2 cells): ~30% | Vmax of BSP uptake (Caco-2 cells [5]; [9]): 1.15 ± 0.07 nmol (mg protein)^−1 (5 min)^−1 | kd (coefficient of passive diffusion) of BSP uptake (Caco-2 cells [5]; [9]): 38.2 ± 0.53 μL (mg protein)^−1 (5 min)^−1 | Km (Caco-2 cells [5]; read-out: Km of BSP uptake, Caco-2 cells, 37 °C, pH 6.0, 5 min, BSP 0.5–100 μM): 13.9 ± 1.3 µM

O=C(O)C(F)(F)C(F)(F)C(F)(F)C(F)(F)C(F)(F)C(F)(F)C(F)(F)C(F)(F)C(F)(F)C(F)(F)F [PFUnDA, perfluoroundecanoic acid]
Decrease of BSP uptake on coincubation [1]: 27–55%

O=S(=O)(O)C(F)(F)C(F)(F)C(F)(F)C(F)(F)C(F)(F)C(F)(F)C(F)(F)C(F)(F)F [PFOS, perfluorooctane sulfonate]
Decrease of BSP uptake on coincubation [1]: 54% | Relative uptake rate of BSP (% of control) [1, 7]: 46.1 ± 4.5 ^d % of control

C[C@]12CC[C@@H]3c4ccc(OS(=O)(=O)O)cc4CC[C@H]3[C@@H]1CCC2=O [estrone-3-sulfate]
Km (Caco-2 cells [6]; read-out: Km of estrone-3-sulfate, ref Gram et al. [27]): 23 µM | Km (Caco-2 cells [6]; read-out: Km of estrone-3-sulfate, ref Kis et al. [26]): 6 µM | Km (Caco-2 cells [6]; read-out: Km of estrone-3-sulfate, ref Sai et al. [4]): 1.8 µM | Decrease of BSP uptake on coincubation [4]: 39%
